RAM inhibit: inhibitors of the yeast RAM network, primary screen, dse1pr::URA3 reporter, 5-FOA selection; AID 868, 2007; 1.8% of 190,000 active; inhibition, % at 50 µM; S. cerevisiae dse1pr::URA3 reporter, 5-FOA growth OD615, 2 d; analog-sensitive cbk1-as2 kinase mutant strain;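 active = inhibition above a set limit, 3 SD over mean compound inhibition, cut at about 8.4% in these data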;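 also: 0% = DMSO-only wells with no growth and 100% = 10 µM 1-NA-PP1 full growth; inhibition rescues growth on 5-FOA so higher OD means more RAM inhibition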
Yeast lifespan up: compounds extending yeast replicative lifespan, primary screen, S. cerevisiae, OD615; S. cerevisiae growth with nicotinamide; deaD strain in restrictive glucose medium; inhibition of the nicotinamide effect, % at 10 µM; 0.68% of 130,000 active; AID 775, 2007;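 active = inhibition above a set limit, placed 3 SD over the median of all compounds, cut at about 26% in these data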;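 also: 0% = nicotinamide-treated wells and 100% = cells grown without nicotinamide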
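Assay system: engineered S. cerevisiae DeaD replicative-lifespan strain, galactose-grown log-phase cells; Buffer or medium: CSMM-D glucose medium, restrictive; Probe or stimulus: nicotinamide 1.5 mM; Compound: single dose 10 µM compound, 0.25% DMSO; Schedule: 4 h preincubation then 48 h treatment at 30 °C; Technique: OD615 measurement.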
Insulin prom inh: inhibitors of insulin promoter-driven GFP, primary screen, imaging, TRM-6 cells, eGFP reporter, cell count. reporter expression induced with tamoxifen. 0.9% of 130,000 active. inhibition, % at 2 µM. AID 1273, 2008;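 active = inhibition above the mean plus 3 SD, with well images judged a real hit on visual review, cut at about 60% in these data, passing the limit was not always enough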
Yeast growth inh: growth inhibitors of yeast BB579 in restrictive medium, primary screen, yeast lifespan-shortening project, S. cerevisiae | OD615, 48 h | inhibition, % at 10 µM | 0.51% of 140,000 active | AID 804, 2007;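 active = inhibition above a set limit, 3 SD over the mean compound inhibition, cut at about 44% in these data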
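test system = yeast BB579 (DeaD) | buffer or medium = restrictive CSMM-D medium | doses = single compound dose of 10 µM, 0.25% DMSO final | times = 4 h preincubation and 48 h exposure at 30 °C | technique = culture absorbance at 615 nm | benchmarks = amphotericin B 10 µg/mL, positive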
MDM2 E3 inh: MDM2-luciferase reporter signal enhancers, primary screen, MDM2 E3 ligase inhibitor project, cell-based, luminescence, 1536-well; E3 ubiquitin-protein ligase Mdm2 (Homo sapiens), Q00987; cell-based MDM2 ubiquitination luciferase reporter, 2 h; 0 = plate control, 100 = twice control, blank-subtracted; signal enhancement, % at 5 µM; 0.11% of 210,000 active;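 active = signal enhancement of 30% or more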;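 also: luminescence tracks abundance of the self-degrading MDM2-luciferase fusion protein; higher signal means inhibition of MDM2 E3 ligase activity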
Target sequence (Q00987 whole entry, looked up, the tested form may be a part): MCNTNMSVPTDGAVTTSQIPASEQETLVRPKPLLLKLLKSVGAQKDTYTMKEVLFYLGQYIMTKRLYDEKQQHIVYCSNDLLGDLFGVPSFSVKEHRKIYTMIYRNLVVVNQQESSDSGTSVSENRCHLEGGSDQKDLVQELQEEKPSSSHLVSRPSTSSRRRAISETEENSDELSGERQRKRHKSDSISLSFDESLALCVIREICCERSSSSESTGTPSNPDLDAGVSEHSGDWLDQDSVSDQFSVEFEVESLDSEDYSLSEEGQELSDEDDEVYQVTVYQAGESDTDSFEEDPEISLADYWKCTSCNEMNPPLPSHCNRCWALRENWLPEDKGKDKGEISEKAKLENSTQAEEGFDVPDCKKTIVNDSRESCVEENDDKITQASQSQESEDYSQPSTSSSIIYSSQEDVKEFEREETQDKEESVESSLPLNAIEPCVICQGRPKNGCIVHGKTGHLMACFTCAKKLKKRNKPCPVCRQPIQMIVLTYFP
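system = mammalian cells stably expressing self-ubiquitinating, self-degrading MDM2 E3–luciferase fusion | quantity = 2000 cells per well seeded | incubation = 4 h cell settling then 2 h compound exposure, 37 °C | signal = SteadyLite luminescence, 15 min reagent step | benchmarks = plate control and blank wells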
Measles CPE: compounds protecting cells from measles virus cytopathic effect, primary screen, measles RdRp inhibitor project, single point, MLSMR library, absorbance; 1.5% of 140,000 active; Measles virus-infected cells, CPE protection; protection (pct of control), % at 4 µM; in the data active = protection mostly above about 24%, no sharp cut-off; inactive = mostly below about 26%
An asterisk follows results filed as active; u = inconclusive; x = no result shown. In the library only some 4% were active in any assay of this set; here they are far more common.

SMILES	RAM inhibit	Yeast lifespan up	Insulin prom inh	Yeast growth inh	MDM2 E3 inh	Measles CPE
CCSc1ncc(/C=N/Nc2ccccc2)n1C	-1	-18	-7	30	7	6
CCSC1=N/C(=C\c2cccnc2)C(=O)N1c1ccccc1	0	1	-18	-47	5	24
O=C(O)/C=C/C(=O)Nc1ccc(OC(F)F)cc1	3	x	x	x	3	x
CCN1C(=O)C(CC(=O)NCc2ccc(Cl)cc2)N(CC)C1=O (stereo not given)	0	-11	-52	1	7	5
N#Cc1ccc(Oc2nc(C(N)=O)cc(-c3ccccc3)n2)cc1	2	-9	20	-52	x	12
COc1ccc(-c2n[nH]c(C(F)(F)F)c2-c2cc3ccccc3o2)c(O)c1	-1	-29	-9	100*	-30	9
O=S(=O)(Nc1nc2ccccc2nc1Cl)c1ccc2ccccc2c1	6	41*	33	-31	-2	5
CC(C)(C)CNc1cc(N2CCCC2)ccc1[N+](=O)[O-]	6	1	-126	-3	-9	22
CC(C)(C)C(=O)NCCN1CCN(C(=O)C(C)(C)C)CC1	1	x	71	-7	x	8
N#Cc1c(NC(=O)C2CCCO2)sc2c1CCCCCC2 (stereo not given)	2	-1	31	-35	2	16
COc1cc(C(=O)NCC(c2ccco2)N(C)C)cc(OC)c1OC (stereo not given)	0	-7	x	8	-9	7
CCNS(=O)(=O)c1ccc2c(c1)NCC2	2	3	x	-1	17	17
C/C(=N\NC(=O)c1cccc(Cl)c1)c1cccc(NC(=O)c2ccco2)c1	-1	-14	9	-13	-37	12
CCSc1nnc(CNc2ccc(F)cc2)n1CC1CCCO1 (stereo not given)	0	-11	x	-20	-1	46*
CCc1ccc(N2C(=O)CN(Cc3cccs3)C2=S)cc1	4	x	x	x	-3	x
CC1=CS(=O)(=O)CC1Sc1nc2ccccc2[nH]1 (stereo not given)	1	68*	x	-59	-2	4
O=C(CSc1nnc(NC(=O)Cc2ccc(F)cc2)s1)NCc1ccco1	3	x	92*	x	0	x
N#CCCN1CCN(S(=O)(=O)c2ccc(S(=O)(=O)NC3CCCC3)cc2)CC1	1	-5	x	-14	-18	40*
Cc1ccc(N/N=C/c2c(O)cc(C)oc2=O)cc1	0	-31	17	96*	13	18
O=c1cnn([C@@H]2O[C@H](CO)[C@@H](O)[C@H]2O)c(=O)[nH]1	0	12	-29	44*	x	39
Nc1c(-c2cccc([N+](=O)[O-])c2)nc2ccccn12	2	-4	69*	-51	-7	14
Cn1c(=O)c2c(nc(SCCN3CCOCC3)n2Cc2cccc3ccccc23)n(C)c1=O	1	-9	40	-61	16	98*
Cc1cc(=O)[nH]c(SCc2nc3ccccc3s2)n1	0	-13	x	46*	-3	9
Cc1cccc(CSc2nnc(N)n2-c2ccccc2)c1	0	x	29	-28	3	6
C=CCn1c(O)c(C(CC)=Nc2ccccc2NC(=O)CC)c(=O)[nH]c1=O	0	0	-21	1	-28	18
SMILES	RAM inhibit	Yeast lifespan up	Insulin prom inh	Yeast growth inh	MDM2 E3 inh	Measles CPE
CCCn1cc(CN2CCC(N3CCC(C(=O)N4CCOCC4)CC3)CC2)c(C)n1	x	x	x	x	-13	x
COCCCn1c(-c2ccco2)nc2ccccc2c1=O	1	-23	x	-30	-6	29*
CCc1ccc2[nH]c(=O)c(C(c3nnnn3Cc3ccccc3)N3CCOCC3)cc2c1 (stereo not given)	1	-10	-108	-5	-13	3
CCOC(=O)C1=C(C(F)(F)F)Nc2ncnn2C1c1ccc(OC)cc1OC (stereo not given)	2	-2	-3	-31	-4	7
C=C(C(=O)c1ccccc1)C(CC(=O)c1ccccc1)c1ccccc1 (stereo not given)	7	39*	x	-15	-14	6
CCOC(=O)N1CCN(S(=O)(=O)/C=C/c2ccccc2)CC1	1	0	x	-23	-17	5
Cc1[nH]nc2ncc(C(=O)c3ccccc3O)cc12	2	-21	80*	-21	-23	4
Cc1ccc(/C=C2/SC(=S)N(CC(=O)Nc3ncc(Cc4ccc(C)cc4)s3)C2=O)cc1	11*	-10	-23	-48	-3	5
CC(NC(=O)c1cccs1)C(c1cccs1)N1CCOCC1 (stereo not given)	1	x	47	-33	10	12
O=C(O)CC(NC(=O)c1sc2ccccc2c1Cl)c1ccc(OC2CCCC2)cc1 (stereo not given)	9.6*	x	64	x	-15	x
O=c1c(C(c2ccccc2)c2c(O)sc3ccccc3c2=O)c(O)sc2ccccc12	x	26*	80*	-9	-15	5
Cc1ccc2nc(SCc3cccc([N+](=O)[O-])c3)nc(C)c2c1	11*	3	x	-27	-6	6
O=Cc1ccccc1OS(=O)(=O)c1ccccc1	-1	49*	36	-24	21	12
C=CCn1c(SCc2ccccc2)nc2scc(-c3ccc(C)o3)c2c1=O	11*	6	-19	-44	-7	3
COc1ccc(N2CCN(C(c3ccc4ncccc4c3)c3nnnn3C(C)C)CC2)cc1 (stereo not given)	x	x	x	x	-7	x
CNC(=S)N(CCc1c(C)[nH]c2ccc(Cl)cc12)Cc1cccs1	6	x	-58	x	7	x
Nc1nc(Nc2ccc(Cl)cc2)n[nH]1	1	-15	35	-13	-19	39*
CCCCC(=O)Nc1ccc(NC(=O)c2ccc([N+](=O)[O-])cc2)cc1OC	9.1*	5	0	-37	-3	7
O=C(Nc1nc(-c2nc3ccccc3s2)cs1)c1ccco1	1	-6	u	-42	-15	49*
CCn1c(COc2ccccc2C)nnc1SCC(=O)N1CCN(c2ccccc2)CC1	-2	-16	-75	-8	-4	4
Cc1ccc(NS(=O)(=O)c2ccc(NC(=O)c3cccs3)cc2)cc1	4	2	23	-13	-10	16
O=C(O)c1ccc2c3c(ncnc13)-c1ccccc1C2=O	-1	-10	x	96*	9	28

Compound activity (PubChem BioAssay)
